Bioassay records deposited in PubChem by several laboratories.
TbHK1 inh: Trypanosoma brucei hexokinase 1 inhibitors, primary screen, biochemical, G6PDH-coupled NADH absorbance, MLSCN library; hit rate 0.11% among 220,000; hexokinase 1 [Trypanosoma brucei]; AID 1430, 2008; inhibition, % at 10 µM; recombinant TbHK1, G6PDH-coupled NADH A340;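 active = inhibition of 50% or more in the single-dose primary screen; inactive = inhibition below 50%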
p97 ATPase inh: inhibitors of human p97 ATPase, primary screen, biochemical; Transitional endoplasmic reticulum ATPase (Homo sapiens), P55072; recombinant p97 ATPase, Kinase-Glo ATP luminescence, 3 h; inhibition, % at 8 µM; hit rate 0.42% among 220,000; in the data active = inhibition above about 15%;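 also: 0% = DMSO vehicle and 100% = wells lacking enzyme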
Target sequence (P55072 whole entry, looked up): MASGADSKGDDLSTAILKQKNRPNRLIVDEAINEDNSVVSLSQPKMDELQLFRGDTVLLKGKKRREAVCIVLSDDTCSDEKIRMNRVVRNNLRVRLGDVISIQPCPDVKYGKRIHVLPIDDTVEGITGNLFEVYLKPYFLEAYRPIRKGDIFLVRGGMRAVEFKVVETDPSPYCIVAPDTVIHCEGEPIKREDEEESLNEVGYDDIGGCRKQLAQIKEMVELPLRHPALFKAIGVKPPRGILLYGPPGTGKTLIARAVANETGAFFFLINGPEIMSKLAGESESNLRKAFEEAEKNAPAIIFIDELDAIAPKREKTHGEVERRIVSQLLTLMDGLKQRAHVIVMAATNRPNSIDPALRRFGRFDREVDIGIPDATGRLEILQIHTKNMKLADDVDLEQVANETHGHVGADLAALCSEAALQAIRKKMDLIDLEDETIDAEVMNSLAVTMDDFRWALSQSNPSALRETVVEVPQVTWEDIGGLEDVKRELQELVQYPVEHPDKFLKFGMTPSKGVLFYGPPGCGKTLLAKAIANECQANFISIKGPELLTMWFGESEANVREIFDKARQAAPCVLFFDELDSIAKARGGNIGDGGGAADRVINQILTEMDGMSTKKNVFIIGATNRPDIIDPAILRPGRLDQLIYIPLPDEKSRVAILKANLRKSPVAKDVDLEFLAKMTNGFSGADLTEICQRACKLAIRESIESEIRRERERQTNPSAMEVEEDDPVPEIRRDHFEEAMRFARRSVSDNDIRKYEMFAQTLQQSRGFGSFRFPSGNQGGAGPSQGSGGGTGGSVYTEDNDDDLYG
Redox H2O2 prof: compounds producing H2O2 with reducing agent – biochemical, NIH compound library profiling, artefact control for MLSCN library redox annotation, primary screen; activation, % at 10 µM; hit rate 0.03% among 200,000; AID 878, 2007; DTT-dependent redox cycling H2O2, phenol red/HRP absorbance; 100% = 100 µM peroxide control, 0% = buffer;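 active = activation of at least 50% relative to the plate's high and low controls in the primary single-dose screen; inactive = activation below 50%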;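 also: compound incubated with DTT at 0.8 mM final as the reducing agent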
PMI act satM6P: human PMI activators, high substrate, primary screen, biochemical, fluorescence intensity, near-saturating mannose 6-phosphate | activation factor at 20 µM | coupled PMI enzyme assay, resazurin fluorescence, 20 min; stronger effect = higher value; 1 = untreated enzyme, 0 = substrate-free blank | hit rate 0.34% among 190,000 | Mannose-6-phosphate isomerase (Homo sapiens), P34949;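 active = activation factor of 2 or more at 20 µM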
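Test system – human PMI in coupled enzyme assay · Timing – 20 min incubation at room temperature · Detection – Diaphorase-driven resazurin-to-resorufin fluorescence, excitation 544, emission 590 nm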
G6PDH counter-1: L. mesenteroides G6PDH inhibitors, counter-screen for G6PDH-coupled screening assays, biochemical, Leuconostoc mesenteroides enzyme | inhibition, % at 5 µM | Purified L. mesenteroides G6PDH, diaphorase/resazurin coupled fluorescence, 45 min | hit rate 0.12% among 200,000 | glucose-6-phosphate dehydrogenase [Leuconostoc mesenteroides]; in the data active = inhibition above about 50%
PMI act: activators of human PMI, primary screen, biochemical, fluorescence intensity, near-Km mannose 6-phosphate. Mannose-6-phosphate isomerase (Homo sapiens), P34949. purified human PMI, coupled resazurin fluorescence, 20 min; stronger effect = higher value; 1 = vehicle control, 0 substrate-free wells. activation factor at 20 µM. hit rate 0.005% among 190,000;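 active = activation factor of 2 or more at 20 µM, relative to plate controls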
G6PDH counter-2: Leuconostoc G6PDH inhibition, confirmation, counter-screen for TbHK1 inhibitor project, biochemical, DPI cherry-picked compounds, single concentration; inhibition, % at 10 µM; hit rate 7% among 210; shares compounds with TbHK1 inh; purified G6PDH, NADH absorbance, 1 h;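 active = at least 50% inhibition in the glucose-6-phosphate dehydrogenase coupled counterscreen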
TbHK1 confirm: TbHK1 inhibitor retest, confirmation, biochemical, DPI cherry-picked primary actives. shares compounds with TbHK1 inh. AID 2560, 2010. hit rate 10% among 210. recombinant TbHK1, G6PDH-coupled NADH A340 absorbance. inhibition, % at 10 µM;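 active = inhibition of at least 50% in both of the two screening runs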;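 also: 0% and 100% set by the maximum and minimum signal control wells on each plate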
* = called active by the depositor; . = no result given. Hits are enriched below; roughly 0.91% of the tested compounds scored in any of these assays.

SMILES | TbHK1 inh | p97 ATPase inh | Redox H2O2 prof | PMI act satM6P | G6PDH counter-1 | PMI act | G6PDH counter-2 | TbHK1 confirm
O=C(C1CCCO1)N1CCN(c2ncccn2)CC1 (stereo not given) | 56* | 2 | 1 | 1 | 5 | 1 | -9 | -4
CC(=O)Nc1nnc(CCS(=O)(=O)c2ccc(C)c(C)c2)s1 | 2 | -7 | 0 | 1.1 | 5 | 1 | . | .
CC(=O)Nc1cn(-c2ccccc2)nc1-c1ccccc1 | -4 | 0 | -1 | 1 | -1 | 1 | . | .
CCCC(C(=O)Nc1nccs1)c1ccccc1 (stereo not given) | -3 | 3 | 2 | 1 | 20 | 1 | . | .
COc1ccc(C2(C)NC(=O)N(Cc3cc(Cl)cc4c3OCOC4)C2=O)cc1OC (stereo not given) | 53* | -3 | -1 | 1 | 2 | 0.8 | -8 | -1
O=C1C(Nc2ccc(O)cc2)=C/C(=N/S(=O)(=O)c2cccs2)c2ccccc21 | 1 | 13 | 0 | 0.5 | 47 | 0.9 | . | .
C/C(Cl)=C/Cn1c(=O)c2c(nc(Br)n2Cc2ccccc2)n(C)c1=O | 58* | 1 | 2 | 1 | 22 | 1.1 | -5 | 4
CCc1cccc(C)c1NC(=O)CNCc1ccccc1 | 6 | 3 | 0 | 1 | 0 | 0.9 | . | .
CCS(=O)(=O)N1CCC(C(=O)NCCN2CCN(Cc3ccccc3)CC2)CC1 | 50* | 0 | 0 | 1 | 16 | 1 | -6 | 7
CCCCn1c(SCC(=O)N2CCOCC2)nnc1-c1ccoc1C | 3 | -2 | 3 | 1.1 | 3 | 1 | . | .
O=C(Nc1ccc(N2CCOCC2)cc1)Nc1ccc2nc(-c3ccco3)c(-c3ccco3)nc2c1 | -19 | 3 | 1 | 0.7 | 12 | 1 | . | .
Cc1cc(Br)ccc1SCC(=O)OC/C(O)=C(\C#N)c1nc2ccccc2[nH]1 | -11 | 7 | . | . | . | . | . | .
CC1CCC(NC(=O)c2ccc(CS(=O)(=O)Cc3ccccc3F)o2)CC1 (stereo not given) | 61* | 4 | -5 | 0.9 | 6 | 0.9 | -4 | 7
O=c1nc2c(O)cccn2c2c1c(=O)[nH]c1ccccc12 | 56* | 12 | 0 | 0.7 | -8 | 1 | 45 | 70*
Nc1c(C(=O)c2ccc(Br)cc2)oc2ccccc12 | -12 | 3 | 0 | 1.3 | 0 | 1.3 | . | .
C[C@@H](O)C1NC(=O)[C@H](CCCCN)NC(=O)c2cc([N+](=O)[O-])cc(I)c2OCC[C@@H](C(N)=O)NC1=O (stereo not given in full) | -88 | 6 | 0 | 1.2 | 12 | 1.3 | . | .
CC1(C(=O)CSc2n[nH]c(-c3ccccc3Cl)n2)CCC(=O)O1 (stereo not given) | 67* | 6 | 0 | 1.1 | -2 | 0.8 | -11 | -2
NS(=O)(=O)c1cccc(NC(=O)COC(=O)CN2C(=O)C3CC=CCC3C2=O)c1 (stereo not given) | -6 | 1 | -1 | 0.9 | 6 | 1 | . | .
COc1cccc(OCCNC(=O)Nc2cc(F)c(F)cc2Cl)c1 | -2 | -2 | 1 | 0.8 | -2 | 0.9 | . | .
O=S(=O)(Cc1ccccc1Cl)CC(O)COc1ccccc1Cl (stereo not given) | 53* | -4 | -5 | 0.9 | 6 | 0.9 | 13 | 12
COc1ccc(N2C(=O)C3C(C2=O)C(C(=O)c2ccc(Cl)cc2)N2CCCC32)cc1 (stereo not given) | -3 | -2 | . | . | . | . | . | .
O=C1OC(N2CCN(C(=O)C3CCCO3)CC2)c2ccccc21 (stereo not given) | 63* | 1 | -2 | 1 | 3 | 1 | -3 | 3
O=C(CSc1ccccc1)NCc1ccccn1 | 0 | 4 | 0 | 1 | -2 | 0.9 | . | .
COc1ccc(C(=O)Nc2nc3cc4c(cc3s2)OCCO4)c(OC)c1 | -36 | 4 | . | . | . | . | . | .
Cc1nn(C)c(C)c1C(=O)NN | 54* | 1 | -4 | 1 | -2 | 0.9 | -2 | 2
SMILES | TbHK1 inh | p97 ATPase inh | Redox H2O2 prof | PMI act satM6P | G6PDH counter-1 | PMI act | G6PDH counter-2 | TbHK1 confirm
CN(CCOc1ccccc1)CC(=O)Nc1ccc(Cl)cc1[N+](=O)[O-] | 11 | -11 | -2 | 1 | 1 | 1 | . | .
COc1cc(-c2nnn(CC(=O)NC3CCS(=O)(=O)C3)n2)ccc1OCc1ccccc1 (stereo not given) | 66* | -7 | 0 | 0.9 | 3 | 1 | -38 | 1
O=C(CCCCn1c(=O)c2ccccc2n(Cc2ccccc2)c1=O)NC1CCN(Cc2ccccc2)CC1 | 0 | -2 | -1 | 1 | -1 | 0.9 | . | .
Cn1c(SCc2ccc(C#N)cc2)nnc1-c1cccc(Cl)c1 | 55* | -2 | -1 | 1 | 4 | 1.1 | -12 | 20
CCCCOc1ccc(C(=O)NNC(=S)NC(=O)CC)cc1 | 58* | 10 | 0 | 1.2 | -14 | 1.1 | -19 | -9
COCCNC(=O)CN(Cc1ccc2c(c1)OCO2)C(=O)CCC(=O)Nc1nccs1 | 53* | 1 | 0 | 0.9 | -13 | 1 | -13 | -1
NC(N)=Nc1nc(CCN2C(=O)c3ccccc3C2=O)cs1 | 7 | -1 | -8 | 1 | 23 | 1 | . | .
CCCCc1oc2ccccc2c1C(=O)c1cc(I)c(OCCN(CC)CC)c(I)c1 | 63* | 1 | 3 | 1.2 | 7 | 1.1 | 8 | 6
O=C(NNc1ccccc1)C(=O)NNS(=O)(=O)c1ccc(CCCl)cc1 | 29 | 4 | . | . | . | . | . | .
O=C(Nc1cccnc1)OC1CCCC1 | 0 | 4 | 0 | 0.9 | 3 | 0.9 | . | .
O=C(O)CCN=C1CCCc2ccccc2N1 | 54* | 1 | -5 | 0.9 | 17 | 0.9 | -1 | 4
CC(=O)C1C(c2ccc(F)cc2)NC(=O)NC1(O)C(F)(F)F (stereo not given) | 51* | -1 | 1 | 1 | 3 | 1 | -6 | 3
COc1ccc(CCCC(=O)N/N=C/c2cccc(OC)c2O)cc1C | 63* | 1 | 0 | 1 | 6 | 1 | -9 | 6
Cc1cc(=O)[nH]c(N/N=C/c2c(O)n(-c3ccccc3)c(=O)c3ccccc23)n1 | 56* | 6 | 0 | 1.4 | 24 | 1 | -57 | -23
Cc1nc2nc(-c3ccccc3)cc(=O)n2[nH]1 | 55* | -8 | 0 | 1.2 | 12 | 1.1 | -3 | 1
